Compound activity from PubChem BioAssay.
UHRF1 binding: UHRF1 methyl-DNA binding inhibition. actives 0.75% (n = 370,000). Q96T88. AID 687016. UHRF1 binding to methylated oligo, TR-FRET. inhibition, % at 4.4 µM; in the data active = inhibition above about 21%;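 note: UHRF1 SRA domain binding a hemimethylated CpG hairpin DNA probe; 0% = median of test compound wells and 100% = reference inhibitor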
MBD2 inh: MBD2-methylated oligo binding inhibition | actives 0.31% (n = 370,000) | Q9UBB5 | TR-FRET, MBD2 binding to methylated oligonucleotide | AID 686964 | inhibition, % at 4.4 µM; in the data active = inhibition above about 13%
Target sequence (Q9UBB5 whole entry, looked up): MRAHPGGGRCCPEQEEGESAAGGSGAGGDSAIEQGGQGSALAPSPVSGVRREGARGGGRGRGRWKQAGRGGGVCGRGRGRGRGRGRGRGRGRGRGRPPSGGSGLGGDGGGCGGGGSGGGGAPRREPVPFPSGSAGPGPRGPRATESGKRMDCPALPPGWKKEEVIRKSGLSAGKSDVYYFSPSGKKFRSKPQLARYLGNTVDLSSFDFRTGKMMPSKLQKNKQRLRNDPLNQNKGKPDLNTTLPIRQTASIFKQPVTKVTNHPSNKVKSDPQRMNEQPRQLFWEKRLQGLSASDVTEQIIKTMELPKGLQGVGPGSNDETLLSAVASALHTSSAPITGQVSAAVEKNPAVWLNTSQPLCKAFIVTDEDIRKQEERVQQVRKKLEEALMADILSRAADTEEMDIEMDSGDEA
LEDGF integ inh: blocks HIV-1 LEDGF/p75-dependent DNA integration | TR-FRET IN-LEDGF/p75 DNA integration, Eu/Cy5 | inhibition, % at 3.7 µM | actives 0.64% (n = 370,000);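 active = inhibition above the screen-wide mean plus 3 SD, cut at about 13% in these data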;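 note: signal is the Cy5 over europium emission ratio at 671 and 618 nm; 0% = plate median of compound wells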
ABHD5-PLIN5 inh: blocks binding of human ABHD5 to perilipin-5; Q00G26+Q8WTS1; Split G. princeps luciferase complementation, luminescence, 4 h; inhibition, % at 4 µM; actives 0.78% (n = 360,000); AID 602281;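 active = inhibition above the mean inhibition across every tested compound plus 3 SD, cut at about 22% in these data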;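 note: 0% = DMSO only wells and the 100% control is not disclosed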
PRMT1 inh: blocks human protein arginine methyltransferase 1. Q99873. recombinant PRMT1, activity-based probe fluorescence polarization. inhibition, % at 2.79 µM. actives 1.3% (n = 370,000). AID 652257;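 active = inhibition above about 21% made by adding two undisclosed values, limit read from the data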
RBBP9 inh: human RBBP9 hydrolase inhibition; inhibition, % at 7.94 µM; AID 1515; O75884; actives 0.2% (n = 220,000); recombinant RBBP9, FP-Rh probe fluorescence polarization;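 active = inhibition above the campaign mean of all tested compounds plus 3 SD, cut at about 14% in these data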;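 note: plate controls were DMSO wells with RBBP9 for no effect and wells lacking RBBP9 protein for full effect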
Target sequence (O75884 whole entry, looked up): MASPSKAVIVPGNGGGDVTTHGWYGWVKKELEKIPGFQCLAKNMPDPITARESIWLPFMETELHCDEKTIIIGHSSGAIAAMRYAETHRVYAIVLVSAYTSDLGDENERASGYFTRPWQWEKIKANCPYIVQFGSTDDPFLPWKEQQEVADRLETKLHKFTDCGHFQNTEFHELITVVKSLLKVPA
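System: RBBP9 protein | Quantity: 2.5 µM RBBP9 dispensing solution, before mixing | Reagent: FP-Rh probe, 375 nM dispensing solution | Timing: Enzyme-compound preincubation 30 min, then probe labeling 45 min, 25 °C | Measured by: Fluorescence polarization | Read-out: % inhibition | Replication: One well per compound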
PRMT1 inh conf: PRMT1 (human) inhibition, FP confirmation; shares compounds with PRMT1 inh; recombinant His-PRMT1, activity-based probe fluorescence polarization; inhibition, % at 2.79 µM; actives 42% (n = 3,300);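 active = mean inhibition across replicates above the hit cutoff derived for the earlier primary screen, cut at about 22% in these data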
An asterisk follows results filed as active; . = not tested or not shown. This is a sample that favours compounds with a hit; in the whole collection about 3.1% have one here.

SMILES | UHRF1 binding | MBD2 inh | LEDGF integ inh | ABHD5-PLIN5 inh | PRMT1 inh | RBBP9 inh | PRMT1 inh conf
Cc1ccc(-c2nc3ncccn3c2Nc2ccccc2C)o1 | -2.8 | -4.7 | 6.3 | 6.6 | 42.1* | -5.4 | 12.7
CCN(CC)C(=O)CC[C@@H]1CC[C@]2(CCCN(C(=O)c3cccnc3)C2)O1 | -2.2 | 2.6 | 4.0 | . | -4.4 | . | .
Oc1ccc(CNc2ccccc2C(F)(F)F)c2cccnc12 | -6.7 | -2.3 | -6.6 | . | 47.0* | . | 33.5*
CSCCOC(=O)C1=C(C)Nc2ccc(C)cc2S1 | -2.9 | 2.5 | -1.7 | -16.6 | 34.3* | 0.7 | 16.9
COc1ccc(Cn2cc(CN3[C@H](C)COc4cc(Br)ccc4S3(=O)=O)nn2)cc1 | 1.8 | -3.2 | -3.7 | . | -4.2 | . | .
CSc1ccc(C(=S)N2CCN(Cc3ccccc3)CC2)cc1 | 7.9 | 2.6 | -1.9 | -5.6 | 32.2* | -6.4 | 38.0*
O=C(NC1CCN(Cc2ccccc2)CC1)c1cccc(S(=O)(=O)Nc2ccc(SC(F)F)cc2)c1 | 6.6 | 5.4 | -1.9 | -10.4 | 41.5* | . | 57.6*
CC(C)C[C@H]1COc2cccc(N3CCCC3)c2S(=O)(=O)N1C | -2.5 | -1.2 | 2.4 | . | 4.2 | . | .
Cc1ccc(NC(=O)c2ccc(Cl)c(N3C(=O)C=CC3=O)c2)cc1 | -1.8 | -3.1 | -5.4 | 38.9* | 91.6* | -10.1 | 88.8*
Cc1cc(-c2n[nH]c(=S)n2N=Cc2c3ccccc3cc3ccccc23)n[nH]1 | -6.9 | -6.4 | -4.3 | . | 42.3* | . | 17.3
COc1ccc(CN2CN3Cc4ccc(C)cc4C3CS2(=O)=O)cc1 (stereo not drawn) | -2.3 | 3.0 | -0.1 | . | 1.6 | . | .
Brc1ccc(C2=CSC3=NCCN23)cc1 | 2.6 | 2.4 | -2.6 | -7.6 | 30.0* | -4.4 | 12.3
O=C(Nc1ccc(F)cc1F)c1cc(-c2ccc(Cl)cc2)nc2ccccc12 | 2.3 | 2.1 | -4.7 | . | 2.6 | . | .
O=C(CSC1=NNC(c2ccccn2)S1)Nc1cccc(Cl)c1 (stereo not drawn) | -5.0 | -0.8 | 5.4 | -15.1 | 61.0* | -14.3 | 40.9*
COc1ccc(S[C@]2(C(=O)N(C)C)CC(=O)N(C(=O)c3ccccc3)[C@@H]2c2ccc(OC)cc2)cc1 | -0.4 | 0.9 | -3.5 | . | 84.2* | . | 72.1*
COc1ccccc1CNC(=O)CSc1nc2c(oc3ccccc32)c(=O)n1CC1CCCO1 (stereo not drawn) | 1.9 | 2.6 | 3.4 | -1.1 | -2.9 | . | .
CC(C)n1c(=O)[nH][nH]c1=S | -2.9 | 2.6 | -5.0 | -12.9 | 69.6* | -7.3 | 90.7*
Cc1cccc(NC(=O)CSc2nnc(SCc3ccc(Cl)cc3)s2)c1 | 1.9 | -2.1 | -2.9 | . | 0.9 | . | .
CCNc1nc(SCC(N)=O)nc2sc3c(c12)CCN(C)C3 | -2.9 | 3.9 | 2.4 | -7.7 | 60.5* | . | 16.1
CCCCNC(=O)C[C@H]1C[C@@]2(C(=O)OC)C(=C[C@H](C(C)C)O[C@@H]2C2CC2)N(Cc2cccc3ccccc23)C1=O | -2.3 | -3.9 | 3.4 | . | -6.7 | . | .
CNC(=O)C1C(=S)NC(N)=C(C#N)C1c1ccccc1 (stereo not drawn) | -4.8 | -2.6 | -3.1 | -25.1 | 61.0* | -2.3 | 12.2
COc1ccc(-n2c(SCC(=O)NC3CCCCCC3)nnc2-c2ccncc2)cc1 | -1.0 | 7.1 | -3.6 | . | 5.2 | . | .
CCc1nnc(NC(=O)CN2CCN(CC)CC2)s1 | -0.9 | -2.3 | -2.0 | -8.2 | -0.9 | . | .
Oc1ccc(CNc2ccccc2Cl)c2cccnc12 | -4.0 | -10.8 | -7.4 | . | 55.9* | . | 65.5*
O=C1CCCC2=C1Sc1ccccc1N2 | -0.2 | -11.0 | 0.0 | 0.0 | 36.6* | 2.2 | 17.4
SMILES | UHRF1 binding | MBD2 inh | LEDGF integ inh | ABHD5-PLIN5 inh | PRMT1 inh | RBBP9 inh | PRMT1 inh conf
O=C(CSc1nc2ccc(Cl)cc2[nH]1)NCc1ccco1 | -1.9 | -0.4 | 1.5 | 10.4 | 3.0 | 2.9 | .
O=C(CSc1nc2[nH]c(=O)cc(O)c2s1)Nc1nccs1 | 5.6 | -1.9 | -3.5 | -13.6 | 25.2* | . | 0.1
Cc1[nH]n(-c2ccccc2)c(=S)c1C=Nc1cccc([N+](=O)[O-])c1 | -3.8 | -2.6 | -4.0 | -39.5 | 95.3* | -9.5 | 97.9*
CCCCCN1CCCCC(NC(=O)c2cccc(C(F)(F)F)c2)C1=O (stereo not drawn) | -1.0 | -2.3 | -1.6 | . | -7.1 | . | .
O=C(c1cc(N2C(=O)C3C4CCC(C4)C3C2=O)ccc1Cl)N1CCN(c2ccc(F)cc2)CC1 (stereo not drawn) | 3.5 | 1.5 | -0.9 | -4.6 | 0.9 | -7.2 | .
COc1ccc(C2C3=C(N=C4SCC(=O)N42)c2ccccc2CC3)cc1OC (stereo not drawn) | -3.1 | 1.3 | 7.4 | -17.6 | 54.5* | -9.9 | 18.7
CCN(CC)c1ccc2nc3ccc(N)cc3[n+](-c3ccccc3)c2c1 | -11.1 | -10.3 | -8.1 | 19.1 | 26.4* | . | 12.8
COc1ccccc1NS(=O)(=O)c1cc(N2Cc3ccccc3C2=N)ccc1N1CCOCC1 | 5.0 | 3.5 | -2.3 | 7.6 | 26.5* | -0.2 | 2.4
Cc1ccccc1NC(=O)CSC(N)=O | -2.0 | -3.5 | 2.9 | -39.2 | 75.3* | 7.6 | 89.6*
O=C(NCc1ccccn1)C1Nc2ccc(OC(F)(F)F)cc2C2C=CCC12 (stereo not drawn) | -7.5 | 2.0 | 0.9 | 1.5 | 33.5* | . | 4.1
COc1ccc(C(C(=O)N(C)C2CCCC2)N(Cc2ccc(F)cc2)C(=O)c2cc(C)[nH]n2)cc1OC (stereo not drawn) | 1.3 | -1.2 | 2.3 | . | -3.7 | . | .
Cc1occc1C(=O)NCc1cccs1 | 4.2 | 8.3 | 1.2 | -2.0 | 6.1 | -2.9 | .
c1ccc(CN=C2NN=C(c3cc4ccccc4o3)CS2)cc1 | 0.8 | -1.3 | 3.5 | 2.9 | -2.1 | -6.9 | .
O=C(Nc1ccc2nc3n(c(=O)c2c1)CCCCC3)c1cc([N+](=O)[O-])ccc1F | 3.1 | -0.2 | 0.8 | 7.6 | 1.0 | . | .
OCC1(Cc2cccc(C(F)(F)F)c2)CCN(Cc2cc3ccccc3o2)CC1 | -2.8 | 1.5 | -2.9 | 15.2 | -1.9 | -5.2 | .
O=C(Nc1ccccc1)OCCN1C(=O)CCC12CCC(c1ccccc1)CC2 (stereo not drawn) | -3.1 | 3.1 | 0.8 | . | -1.8 | . | .
Nn1c(SCc2cn3cc(Cl)ccc3n2)nnc1-c1ccncc1 | 0.6 | 1.1 | 8.8 | -8.2 | 25.0* | 0.5 | 39.8*
Cc1ccc(/C=C/C(=O)OCc2nc(N)nc(Nc3ccccc3C)n2)o1 | -1.2 | -3.0 | 1.6 | 7.9 | 34.3* | -9.9 | -5.6
C=CCN1C(=O)[C@H](CC(=O)NCC23CC4CC(CC(C4)C2)C3)[C@@]2(C(=O)OCC)CCCC=C12 | 0.8 | 0.6 | -1.0 | . | 1.2 | . | .
O=S1(=O)c2ccc(Br)cc2OCCC2CCCCN21 (stereo not drawn) | 13.5 | 1.6 | -3.1 | . | 0.9 | . | .
